Several values for one entry are separate records, joined by “and”; a condition that tells them apart may be missing. Identical values can stand only once. In all, about 51,000 compounds went through this assay and about 150 (0.29%) were called active. For the sample, actives were picked, then their nearest neighbours and some compounds at random. Unmarked numbers belong to inactive results.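 How the source made its calls: active means both repeat wells score below -2 in polarization z-score versus plate sample wells, excluding overly bright wells; inactive means the rest.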
system: LANA (ORF73) N-terminal peptide binding to nucleosomes, Human herpesvirus 8; assay: LANA N-terminal peptide–nucleosome interaction blockers – biochemical, fluorescence polarization, FITC-LANA1-23, chicken nucleosomes, primary screen (AID 720717); details: FITC-LANA1-23 / chicken nucleosome fluorescence polarization; stronger effect = lower value
Method in brief: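 System – purified chicken nucleosomes with FITC-labelled LANA N-terminal peptide (1-23) · Amount – 240 nM purified chicken nucleosomes (480 nM peptide binding sites), final · Also added – 50 nM FITC-LANA1-23 probe · Medium – TEN-BT buffer, pH 7.5 · Incubation – compound with peptide–nucleosome mix 10–45 min at room temperature · Detection – fluorescence polarization, ex 480 nm, em 535 nm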

SMILES | z-score
COc1cccc(/C=N/NC(=O)c2cccc(C)c2)c1O | -0.518
C=C(C)Cn1nc(C)c(-c2cc(C(=O)O)[nH]n2)c1C | -0.083
Cc1[nH]n(-c2ccccc2)c(=O)c1C(=O)C(F)(F)F | -0.607
O=C(O)C1CCN(Cc2ccc(Cl)cc2)CC1 | -0.653
O=C1Nc2ccccc2N(c2ccccc2)N1 | -3.48 (active)
O=C1C2C3C=CC(C3)C2C(=O)N1C1CC2CCC1C2 (stereo not given) | -0.407
S=C(NCc1ccco1)Nc1nn(Cc2ccc(Cl)cc2Cl)cc1Cl | 1.51
COCCNC(=O)N1c2ccccc2Sc2ccccc21 | 0.827
Cc1cc(C)n(C(C)CC(=O)Nc2ccc(CN3CCC(C)CC3)cc2)n1 (stereo not given) | -0.62
N/C(=N\OC(=O)Nc1ccccc1)c1ccno1 | -0.0325
CCOC(=O)c1c(NC(=S)N2CCN(C(=O)c3ccco3)CC2)sc2c1CCCCCC2 | 0.494
Cc1ccc2c(c1)-c1onc(C(=O)N3CCCCC3)c1CO2 | -1.74
CCCN(CCC)C(=O)Cn1ncn2c(cc3ccccc32)c1=O | 0.518
COc1ccc2oc(=O)cc(-c3cc4ccccc4o3)c2c1 | -0.251
COc1ccc(C(=O)N(C)C2CCCCC2)cc1 | -0.539
S=c1[nH]nc(NCCc2ccccc2)s1 | 0.44
O=C1c2ccccc2OCC12COC(c1ccccc1)OC2 (stereo not given) | -1.2
O=C1CC(NC2CCN(S(=O)(=O)c3ccc(Cl)cc3)CC2)C(=O)N1 (stereo not given) | 2.47
CN(C)c1ccc(-c2nnc(-c3cccnc3)o2)cc1 | -0.139
C=CCNc1nc(N)sc1C#N | 0.79

SMILES | z-score
O=c1c(-c2cc3ccccc3o2)[n+]([O-])c2ccccc2n1O | -2.61 (active)
Cc1occc1-c1nnc2n1N=C(c1ccc(-c3cc(Cl)ccc3Cl)o1)CS2 | -0.0445
Cc1ccc(C(C(=O)NCc2ccccc2)N(C(=O)C2COc3ccccc3O2)c2cccc(O)c2)o1 (stereo not given) | -0.115
CC(=O)Nc1ccc(NCC(O)Cn2ccc3ccccc32)cc1 (stereo not given) | 1.77
CC(=O)N1c2ccccc2NC(=O)C1CC(=O)Nc1cccc(C)c1 (stereo not given) | 2.28
Cc1cccc(-c2cc(C(=O)N3CCN(C(=O)c4ccco4)CC3)c3ccc(Cl)c(C)c3n2)c1 | 0.0795
CC[N+](C)(CC)CCC[n+]1c(-c2ccccc2)c2cc(N)ccc2c2ccc(N)cc21 | -3.89 (active) and -3.44 (active)
CCOC(=O)C(N)Cc1c[nH]c2ccccc12 (stereo not given) | 0.0765
CCN1C(=O)C2C(c3cccs3)NC(C)(C(=O)OC)C2C1=O (stereo not given) | -0.124
O=C1CCCC2=C1C(c1ccccn1)Nc1ccc3ncccc3c12 (stereo not given) | -0.381
Cc1c(NC(=O)c2ccc3c(c2)C(=O)N(C)C3=O)cccc1C(=O)O | -0.278
CCc1c(C)nc2c(OC)cccc2c1Cl | -0.847
COc1ccc(CCN(C)C2CCNCC2)cc1OC | -0.052
CN(C)CCNC(=O)c1ccc(/C=C2\SC(=S)N(C)C2=O)cc1 | 1.24
O=C(C1CCN(Cc2cnn(-c3ccccc3)c2-n2cccc2)CC1)N1CCC2(CC1)OCCO2 | 0.0245
CN(C)C(CNC(=O)c1cc2ccccc2oc1=O)c1ccco1 (stereo not given) | -0.421
Cc1cccc(-n2nc(C)c3c(C)cc(=O)oc32)c1 | 0.165
Clc1cccc(Nc2nc3ccccc3c3nncn23)c1 | -0.519
COC(=O)c1ccccc1NC(=O)C(F)(F)F | -0.55
CN1C(=O)/C(=C/C=C2\SCCN2C)OC1=S | -2.92 (active)

Source: PubChem BioAssay AID720717 (ICCB-Longwood Screening Facility, Harvard Medical School, 2013)
